Here are results for one compound from ChEMBL document CHEMBL4339195, “Di-aryl Sulfonamide Motif Adds π-Stacking Bulk in Negative Allosteric Modulators of the NMDA Receptor” (ACS Med Chem Lett, 2019).

In general, IC50 refers to the point on the concentration scale where inhibition reaches its midpoint. By inhibition is commonly meant the drop in the measured response relative to a control, in per cent.

Common to all, as to type: cell-based
Assay [1] has as its target Glutamate NMDA receptor; Grin1/Grin2c (Rattus norvegicus, UniProt P35439+Q00961). As to the kind of experiment: Negative allosteric modulation of recombinant rat GluN1/GluN2C expressed in Xenopus laevis oocytes assessed as inhibition of glutamate/glycine-induced current response at -40 mV holding potential by two-electrode voltage clamp method. Summed up: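 Oocytes recorded while the drug is co-applied with a maximally effective 100 µM glutamate plus 30 µM glycine. Response is expressed as percent of the glutamate/glycine control. IC50 comes from a Hill fit to the average composite concentration-response curve. 8-16 oocytes from 2-3 frogs per compound and receptor.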
For orientation: In two-electrode clamp one electrode senses voltage and the other passes current.

Assay [2] concerns the target Glutamate receptor 1 (Rattus norvegicus) (UniProt P19490). Description: Negative allosteric modulation of recombinant rat GluA1 expressed in Xenopus laevis oocytes assessed as inhibition of glutamate-induced current response at 30 uM at -40 mV holding potential by two-electrode voltage clamp method relative to glutamate alone. A digest of the protocol:
(§1)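 Oocyte two-electrode voltage clamp at -40 mV holding. Test compound co-applied with agonist; response given as percent of the mean of control and recovery currents to agonist alone. Agonists: 100 µM glutamate (AMPA, kainate), 100 µM GABA (GABA receptors), 100 µM glycine (glycine receptor), 100 µM serotonin (5-HT3A), 9 µM ATP (P2X), 1 µM acetylcholine (nicotinic).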

The subject of assay [3] is Glutamate receptor 3 (Homo sapiens), P42263 [L513Y]. Description: Negative allosteric modulation of human GluA3 L513Y mutant expressed in Xenopus laevis oocytes assessed as inhibition of glutamate-induced current response at 30 uM at -40 mV holding potential by two-electrode voltage clamp method relative to glutamate alone. A digest of the protocol: as §1
In assay [4] the test system is Glutamate receptor 4 (Homo sapiens), P48058 [L505Y]. As to the kind of experiment: Negative allosteric modulation of human GluA4 L505Y mutant expressed in Xenopus laevis oocytes assessed as inhibition of glutamate-induced current response at 30 uM at -40 mV holding potential by two-electrode voltage clamp method relative to glutamate alone. Summed up: as §1
Chain of Glutamate receptor 4 (Homo sapiens), P48058 [L505Y] (P48058 whole entry L505Y): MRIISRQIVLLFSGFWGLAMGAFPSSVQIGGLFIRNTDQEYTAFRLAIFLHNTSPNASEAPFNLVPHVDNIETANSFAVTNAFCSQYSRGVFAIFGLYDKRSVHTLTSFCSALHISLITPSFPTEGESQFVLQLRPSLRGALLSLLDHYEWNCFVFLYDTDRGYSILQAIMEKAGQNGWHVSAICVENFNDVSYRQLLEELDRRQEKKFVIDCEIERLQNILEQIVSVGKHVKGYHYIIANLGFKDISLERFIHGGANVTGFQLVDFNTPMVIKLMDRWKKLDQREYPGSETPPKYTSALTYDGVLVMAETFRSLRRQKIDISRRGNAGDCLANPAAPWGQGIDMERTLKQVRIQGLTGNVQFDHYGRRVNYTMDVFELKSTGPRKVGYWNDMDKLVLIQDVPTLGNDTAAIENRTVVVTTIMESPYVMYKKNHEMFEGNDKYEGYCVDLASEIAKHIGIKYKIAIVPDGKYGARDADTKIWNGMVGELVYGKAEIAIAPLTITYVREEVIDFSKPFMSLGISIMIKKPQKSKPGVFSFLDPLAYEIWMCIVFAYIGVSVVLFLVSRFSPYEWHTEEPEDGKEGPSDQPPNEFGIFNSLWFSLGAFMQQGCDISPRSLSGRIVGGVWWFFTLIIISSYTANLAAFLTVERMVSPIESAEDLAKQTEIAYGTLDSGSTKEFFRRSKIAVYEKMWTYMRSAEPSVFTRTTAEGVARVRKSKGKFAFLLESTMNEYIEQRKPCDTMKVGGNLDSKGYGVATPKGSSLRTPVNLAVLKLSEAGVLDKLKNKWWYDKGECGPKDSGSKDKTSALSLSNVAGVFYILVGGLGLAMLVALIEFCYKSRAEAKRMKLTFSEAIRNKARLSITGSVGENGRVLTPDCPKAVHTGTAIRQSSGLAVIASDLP
Assay [5] addresses Glutamate receptor ionotropic, kainate 2 (Rattus norvegicus) (UniProt P42260). Description: Negative allosteric modulation of rat GluK2 expressed in Xenopus laevis oocytes assessed as inhibition of glutamate-induced current response at 30 uM at -40 mV holding potential in presence of concanavalin A by two-electrode voltage clamp method relative to glutamate alone. A digest of the protocol: as §1

The target in assay [6] is T1, Glycine receptor subunit alpha-1 (Rattus norvegicus) (UniProt P07727).
T1 sequence (whole entry): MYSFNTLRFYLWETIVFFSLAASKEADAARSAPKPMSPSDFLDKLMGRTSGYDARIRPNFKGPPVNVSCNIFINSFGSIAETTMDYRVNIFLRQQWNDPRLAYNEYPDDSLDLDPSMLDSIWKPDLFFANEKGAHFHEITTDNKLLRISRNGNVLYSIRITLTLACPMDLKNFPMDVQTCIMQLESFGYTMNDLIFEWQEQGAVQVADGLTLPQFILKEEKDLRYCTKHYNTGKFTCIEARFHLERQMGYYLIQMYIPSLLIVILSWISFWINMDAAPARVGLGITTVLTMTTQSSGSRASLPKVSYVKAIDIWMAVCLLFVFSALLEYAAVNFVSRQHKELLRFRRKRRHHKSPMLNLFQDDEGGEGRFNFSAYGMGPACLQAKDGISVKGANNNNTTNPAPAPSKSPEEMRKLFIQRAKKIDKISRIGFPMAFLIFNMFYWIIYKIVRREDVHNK
Description: Negative allosteric modulation of rat glycine alpha1 expressed in Xenopus laevis oocytes assessed as inhibition of glycine-induced current response at 30 uM at -40 mV holding potential by two-electrode voltage clamp method relative to glycine alone. Summed up:
as §1

Chain of Glutamate receptor 1 (Rattus norvegicus) (P19490 whole entry): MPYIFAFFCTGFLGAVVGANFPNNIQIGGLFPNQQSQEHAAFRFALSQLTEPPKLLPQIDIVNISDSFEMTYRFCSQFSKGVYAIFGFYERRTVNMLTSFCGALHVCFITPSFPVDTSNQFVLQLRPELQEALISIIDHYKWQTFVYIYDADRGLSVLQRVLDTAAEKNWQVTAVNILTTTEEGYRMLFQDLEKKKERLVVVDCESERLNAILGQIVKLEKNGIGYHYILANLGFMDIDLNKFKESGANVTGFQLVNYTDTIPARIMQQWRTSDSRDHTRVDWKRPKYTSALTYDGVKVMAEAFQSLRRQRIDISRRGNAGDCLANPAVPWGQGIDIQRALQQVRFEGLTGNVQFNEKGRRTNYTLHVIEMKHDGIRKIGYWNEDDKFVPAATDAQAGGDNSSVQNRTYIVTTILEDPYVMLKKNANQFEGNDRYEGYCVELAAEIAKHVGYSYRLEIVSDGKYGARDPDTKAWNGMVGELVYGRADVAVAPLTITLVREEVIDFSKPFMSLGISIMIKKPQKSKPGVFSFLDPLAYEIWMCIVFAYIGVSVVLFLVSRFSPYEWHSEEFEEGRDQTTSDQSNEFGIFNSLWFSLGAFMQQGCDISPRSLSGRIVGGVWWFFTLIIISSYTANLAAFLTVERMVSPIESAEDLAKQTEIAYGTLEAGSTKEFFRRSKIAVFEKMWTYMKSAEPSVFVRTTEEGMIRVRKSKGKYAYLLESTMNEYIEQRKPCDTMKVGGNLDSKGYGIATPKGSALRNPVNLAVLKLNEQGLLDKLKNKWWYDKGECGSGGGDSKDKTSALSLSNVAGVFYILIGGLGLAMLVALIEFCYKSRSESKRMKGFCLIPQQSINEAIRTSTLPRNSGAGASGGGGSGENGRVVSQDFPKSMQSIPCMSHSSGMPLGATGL
Chain of Glutamate NMDA receptor; Grin1/Grin2c (Q00961 whole entry, other chains not shown): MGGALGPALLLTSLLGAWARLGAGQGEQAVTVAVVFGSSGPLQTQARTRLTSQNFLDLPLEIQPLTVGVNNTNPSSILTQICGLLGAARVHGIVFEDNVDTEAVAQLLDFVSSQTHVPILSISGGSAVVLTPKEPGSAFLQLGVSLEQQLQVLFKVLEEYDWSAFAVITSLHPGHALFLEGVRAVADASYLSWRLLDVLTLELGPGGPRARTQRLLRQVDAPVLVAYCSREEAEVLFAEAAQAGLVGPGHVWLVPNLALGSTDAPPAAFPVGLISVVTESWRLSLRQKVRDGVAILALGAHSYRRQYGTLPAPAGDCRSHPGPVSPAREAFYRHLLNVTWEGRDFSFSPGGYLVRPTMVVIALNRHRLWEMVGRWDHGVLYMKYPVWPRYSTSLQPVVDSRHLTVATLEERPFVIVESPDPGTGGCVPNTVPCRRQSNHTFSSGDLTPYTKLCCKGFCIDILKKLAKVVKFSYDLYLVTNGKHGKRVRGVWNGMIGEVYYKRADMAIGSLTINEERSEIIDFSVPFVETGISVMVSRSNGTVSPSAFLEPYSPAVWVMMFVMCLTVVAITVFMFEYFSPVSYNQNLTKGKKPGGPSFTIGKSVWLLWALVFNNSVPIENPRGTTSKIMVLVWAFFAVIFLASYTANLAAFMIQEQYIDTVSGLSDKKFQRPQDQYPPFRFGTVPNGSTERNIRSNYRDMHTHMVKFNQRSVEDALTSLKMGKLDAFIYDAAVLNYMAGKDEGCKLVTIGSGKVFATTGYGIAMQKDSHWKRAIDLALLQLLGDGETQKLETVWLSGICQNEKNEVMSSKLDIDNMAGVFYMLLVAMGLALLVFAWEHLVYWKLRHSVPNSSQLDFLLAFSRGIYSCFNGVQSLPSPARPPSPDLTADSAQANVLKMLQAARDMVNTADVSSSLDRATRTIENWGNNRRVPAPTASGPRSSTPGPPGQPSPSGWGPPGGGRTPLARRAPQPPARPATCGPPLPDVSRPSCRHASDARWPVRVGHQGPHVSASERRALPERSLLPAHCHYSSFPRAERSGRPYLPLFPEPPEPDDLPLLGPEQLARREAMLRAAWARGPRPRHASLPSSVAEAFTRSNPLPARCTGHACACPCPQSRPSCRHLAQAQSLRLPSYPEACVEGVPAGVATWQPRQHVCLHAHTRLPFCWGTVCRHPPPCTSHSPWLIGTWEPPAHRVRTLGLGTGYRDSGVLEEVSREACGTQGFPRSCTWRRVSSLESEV
Chain of Glutamate receptor 3 (Homo sapiens), P42263 [L513Y] (P42263 whole entry L513Y): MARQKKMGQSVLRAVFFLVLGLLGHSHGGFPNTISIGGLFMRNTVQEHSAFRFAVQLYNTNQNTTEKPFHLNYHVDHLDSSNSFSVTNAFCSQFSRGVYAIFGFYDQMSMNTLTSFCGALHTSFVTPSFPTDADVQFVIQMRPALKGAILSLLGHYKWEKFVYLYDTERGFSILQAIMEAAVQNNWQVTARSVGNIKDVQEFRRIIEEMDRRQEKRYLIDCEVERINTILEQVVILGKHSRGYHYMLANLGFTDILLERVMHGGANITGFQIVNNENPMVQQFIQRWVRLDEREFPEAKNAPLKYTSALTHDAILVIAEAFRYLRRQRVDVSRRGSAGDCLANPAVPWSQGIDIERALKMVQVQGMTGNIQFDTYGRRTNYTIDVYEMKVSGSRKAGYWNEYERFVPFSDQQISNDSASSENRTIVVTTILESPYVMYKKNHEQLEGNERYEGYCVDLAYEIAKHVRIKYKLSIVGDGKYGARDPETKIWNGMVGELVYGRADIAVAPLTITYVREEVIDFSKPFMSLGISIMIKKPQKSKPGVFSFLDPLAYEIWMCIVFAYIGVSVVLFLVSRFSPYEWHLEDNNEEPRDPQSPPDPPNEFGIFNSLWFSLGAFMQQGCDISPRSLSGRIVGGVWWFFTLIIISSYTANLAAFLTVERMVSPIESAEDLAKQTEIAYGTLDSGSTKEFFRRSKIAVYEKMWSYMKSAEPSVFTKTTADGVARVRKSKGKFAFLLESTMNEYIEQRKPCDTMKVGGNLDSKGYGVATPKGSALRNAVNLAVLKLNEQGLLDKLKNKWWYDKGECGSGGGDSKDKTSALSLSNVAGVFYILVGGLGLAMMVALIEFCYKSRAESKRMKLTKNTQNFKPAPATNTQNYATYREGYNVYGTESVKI
Chain of Glutamate receptor ionotropic, kainate 2 (Rattus norvegicus) (P42260 whole entry): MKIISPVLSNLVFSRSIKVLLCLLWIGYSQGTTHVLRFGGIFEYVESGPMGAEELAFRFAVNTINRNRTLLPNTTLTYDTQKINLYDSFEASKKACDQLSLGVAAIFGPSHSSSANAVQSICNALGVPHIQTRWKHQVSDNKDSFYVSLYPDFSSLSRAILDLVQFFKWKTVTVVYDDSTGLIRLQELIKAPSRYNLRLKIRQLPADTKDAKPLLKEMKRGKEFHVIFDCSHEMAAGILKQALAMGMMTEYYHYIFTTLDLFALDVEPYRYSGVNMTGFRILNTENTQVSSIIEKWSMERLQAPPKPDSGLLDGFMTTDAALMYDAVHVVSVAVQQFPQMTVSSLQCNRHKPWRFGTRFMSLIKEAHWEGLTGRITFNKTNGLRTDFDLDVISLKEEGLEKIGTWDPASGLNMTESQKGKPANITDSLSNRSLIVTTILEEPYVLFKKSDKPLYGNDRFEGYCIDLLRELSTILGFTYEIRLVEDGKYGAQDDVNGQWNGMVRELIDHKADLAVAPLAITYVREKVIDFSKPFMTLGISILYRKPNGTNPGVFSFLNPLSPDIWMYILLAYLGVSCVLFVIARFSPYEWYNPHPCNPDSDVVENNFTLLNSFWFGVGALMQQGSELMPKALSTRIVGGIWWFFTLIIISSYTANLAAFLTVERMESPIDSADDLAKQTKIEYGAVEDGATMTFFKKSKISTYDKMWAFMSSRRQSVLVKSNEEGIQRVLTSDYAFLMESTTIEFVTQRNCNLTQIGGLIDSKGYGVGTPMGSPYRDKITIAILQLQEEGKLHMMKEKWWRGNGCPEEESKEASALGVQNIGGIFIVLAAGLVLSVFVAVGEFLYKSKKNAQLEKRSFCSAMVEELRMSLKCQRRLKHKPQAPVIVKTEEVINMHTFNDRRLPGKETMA

Consider `CCN(CC)C(=O)Oc1ccc(C(=O)Nc2cccc(CCNS(=O)(=O)c3ccccc3)c2)cc1`, for which the IC50 in assay [1] was 2.4 µM. For the same compound, the inhibition in assay [2] came to 79%; in assay [3], 86%; in assay [4], 86%; in assay [5], 92%; in assay [6] it was 30%.
